Assay results published in paper PMC7919418 (Genes & Development, 2021).

What was measured:
GFP reporter in OSCs [1] = experiment: Tethering reporter assay, λN-boxB recruitment to nascent RNA; format: cell-based, Drosophila; conditions: GFP by FACS, 2500 cells per experiment, normalized to control
In short: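 OSCs carrying a GFP reporter were nucleofected with λN-tagged protein plasmids (kit V, program T-029, six Mio. cells per transfection). Fold repression was derived from FACS GFP intensity relative to control, as mean ± SD of three biological replicates. For RNAi combinations, siRNA was given, then siRNA plus tethering plasmid 2 d later, with read-out 5 d after siRNA and 3 d after plasmid. Fusion expression was checked by western blot (Atp5a loading control).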

GFP reporter in OSCs [2] = conditions: tethering to nascent RNA; ref Batki et al. 2019; cited from earlier work
GFP-Ctp = experiment: Coimmunoprecipitation with Ctp; format: binding, Drosophila; conditions: western blot, Panx: S2 cells, GFP-Ctp and FLAG-Panx
In short: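 Lysates from S2 cells transfected with FLAG-Panx variant plasmids and GFP-Ctp were immunoprecipitated via GFP-Ctp. Input, unbound and immunoprecipitate fractions were analysed by western blot, with immunoprecipitate lanes loaded at 4× relative amount.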

B1: Ctp: dynein light chain protein Cut up, Drosophila ortholog of LC8; λN fusion in tethering assay (protein)
chain: MSDRKAVIKNADMSEEMQQDAVDCATQALEKYNIEKDIAAYIKKEFDKKYNPTWHCIVGRNFGSYVTHETRHFIYFYLGQVAILLFKSG
For B1, the “cotranscriptional silencing (λN tethering)” value (GFP reporter in OSCs [1]) was “similarly strong repression”.

B2: Panx: Panoramix, SFiNX subunit (protein)
chain: MEAPMKLEVKVENYVECGINEDEATPLREGTGETPPHAFACGVPMSGSGWCSDPEDGNLVHHSATPTSDEHLQPSLDTIEPKMEPKIKEDADNAMLDSLLADPFENNSPATLQTPADVKPNAMLDSVEQGSRSCELLPSEFSKRENLDDMDLFSLKAAKTLVPDEQQSFPQNDTPIDDPEAADLIAQKREILKMLEMTAENRKVKHKKKKHKKERSHRSNKHQEESRKRNHSNSSSDEGADDKNQFDCDYRGHKKYKNRRGSASSQNESSKERKLRDTELDYVPVRPDEHFIRPIKFSNLIERRPPQVEFNTVNLSKADKRSLAVARAELVLEQIQQKANKEEPPEFHMVDTICKLPVNESFRNQDCFENPSPICNNMNVVYKFNSTPGTRIDLSKWGLETVPEATKRLLRLLGIDVARLKELQSTVKPSQRILKLKKEQLEQGLAPTEEQETATLYKNAATQTERRTATRDAGTQVRLESKLNGAFWQNPHFDPMNLTQHQSNVMLALQEIYQTLPSATMAVKLSRALAPALAIIKGRQP
For B2, the “fold reporter silencing (λN tethering)” value (GFP reporter in OSCs [2]) is given as about 20 fold.

B3: C-terminal portion of Panx (amino acids 447–541): Panx fragment including the two predicted Ctp binding sites (protein, UniProt Q9W2H9 447-541, looked up, fragment)
chain: PTEEQETATLYKNAATQTERRTATRDAGTQVRLESKLNGAFWQNPHFDPMNLTQHQSNVMLALQEIYQTLPSATMAVKLSRALAPALAIIKGRQP
In the case of B3, the “interaction with Ctp (co-IP)” value (GFP-Ctp) is reported as “interacted with Ctp”.
